Values after ≈ are worked out from the molar mass of the structure shown. Active and inactive are the calls of the source. The calls are words filed in the database; no cut-off is given here.
How the values were obtained:
Escherichia coli [1] = experiment: Antimicrobial activity against hldE-deficient Escherichia coli O18:K1:H7 after overnight incubation; format: functional
Escherichia coli [2] = experiment: Antimicrobial activity against wild type Escherichia coli O18:K1:H7 after overnight incubation; format: functional
How it was run: (§1)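 Broth microdilution MIC in cation-adjusted MHB, final inoculum 5 × 10⁵ CFU/mL from early-to-log preculture; serial compound dilutions in 2% DMSO, overnight at 35 °C, growth scored visually. Each strain tested with and without erythromycin (1 μg/mL for K12 ΔacrAB ΔtolC, 8 μg/mL for K1 wild type, 1 μg/mL for K1 ΔtolC).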

[3] = Inhibition of Escherichia coli O18:K1 C7 ribokinase expressed in Escherichia coli BL21 using D-ribose as substrate incubated for 30 mins prior to substrate addition measured after 30 mins by luminescence assay
How it was run: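 Ribokinase run as the HldE kinase assay: purified E. coli ribokinase at 0.6 nM, 3 μM D-ribose, 3 μM ATP. Inhibitor preincubated 30 min, reaction run 30 min at room temperature, luciferase luminescence read-out, IC50 from 6−10 concentrations.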

[4] = Inhibition of Neisseria meningitidis 2C43 hldE-K expressed in Escherichia coli BL21 using beta-heptose 7-phosphate as substrate incubated for 30 mins prior to substrate addition measured after 30 mins by luminescence assay
How it was run: (§2)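 HldE kinase luminescence assay as for E. coli, with enzyme at 20 nM for K. pneumoniae, 20 nM for N. meningitidis and 10 nM for S. marcescens. Heptose 7-phosphate and ATP each at 0.2 μM; 30 min preincubation and 30 min reaction at room temperature.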

[5] = Inhibition of Serratia marcescens NEM017811 hldE-K expressed in Escherichia coli BL21 using beta-heptose 7-phosphate as substrate incubated for 30 mins prior to substrate addition measured after 30 mins by luminescence assay; how it was run: as §2
Klebsiella pneumoniae = experiment: Inhibition of Klebsiella pneumoniae ATCC 700603 hldE-K expressed in Escherichia coli BL21 using beta-heptose 7-phosphate as substrate incubated for 30 mins prior to substrate addition measured after 30 mins by luminescence assay; conditions: ATCC 700603, BL21; how it was run: as §2
Escherichia coli [6] = experiment: Antimicrobial activity against acrAB, tolC-deficient Escherichia coli str. K-12 substr. MG1655 after 18 to 22 hrs; format: functional
Escherichia coli [7] = experiment: Antimicrobial activity against tolC-deficient Escherichia coli O18:K1:H7 assessed as inhibition of LPS synthesis at 16 ug/mL after 5 hrs by silver staining-based electrophoretic analysis; format: functional, organism-based
How it was run: (§3)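 Exponential LB cultures diluted to 5 × 10⁵ CFU/mL, incubated with compound (from water/DMSO 50/50) at 37 °C about 5 h to OD 0.2−0.4. OD-normalized pellets were PBS-washed, SDS-denatured at 95−100 °C, proteinase K-treated 1 h at 55 °C, and run on 16% SDS-PAGE with silver staining. The lowest dose yielding Re-LPS was recorded.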

Escherichia coli [8] = experiment: Antimicrobial activity against acrAB, tolC-deficient Escherichia coli str. K-12 substr. MG1655 assessed as inhibition of LPS synthesis at 2 ug/mL after 5 hrs by silver staining-based electrophoretic analysis; format: functional; how it was run: as §3
HepG2 = experiment: Cytotoxicity against human HepG2 cells after overnight incubation by one cell proliferation assay; format: cell-based
How it was run: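 HepG2 cells at 2 × 10⁴ per well in EMEM with 10% FBS, grown overnight at 37 °C in 5% CO₂. Medium then replaced by compound dilutions in medium with 2% DMSO for overnight incubation. Viability read by CellTiter Aqueous One MTS absorbance at 490 nm.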

Escherichia coli [9] = experiment: Antimicrobial activity against tolC-deficient Escherichia coli O18:K1:H7 after overnight incubation in presence of erythromycin; format: functional; how it was run: as §1
Escherichia coli [10] = experiment: Antimicrobial activity against tolC-deficient Escherichia coli O18:K1:H7 after overnight incubation in absence of erythromycin; format: functional; how it was run: as §1
Escherichia coli [11] = experiment: Antimicrobial activity against acrAB, tolC-deficient Escherichia coli str. K-12 substr. MG1655 after overnight incubation in presence of erythromycin; format: functional; how it was run: as §1
Escherichia coli [12] = experiment: Antimicrobial activity against acrAB, tolC-deficient Escherichia coli str. K-12 substr. MG1655 after overnight incubation in absence of erythromycin; format: functional; how it was run: as §1
[13] = Inhibition of Escherichia coli O18:K1 C7 hldE-K expressed in Escherichia coli BL21 using beta-heptose 7-phosphate as substrate incubated for 30 mins prior to substrate addition measured after 30 mins by luminescence assay
How it was run: (§4)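 E. coli HldE (His-tagged, IPTG-induced, Ni-NTA-purified), 3 nM, preincubated 30 min at room temperature with inhibitor in Hepes pH 7.5, MnCl₂, KCl, 0.012% Triton-X100, DTT, MBP. Reaction with 0.2 μM heptose 7-phosphate and 0.2 μM ATP, 30 min at room temperature. Remaining ATP read by luciferase/luciferin luminescence; 6−10 concentrations fitted to a Langmuir model for IC50.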

[14] = Competitive reversible inhibition of Escherichia coli O18:K1 C7 hldE-K expressed in Escherichia coli BL21 using D-manno-heptose 7-phosphate as substrate incubated for 30 mins prior to substrate addition measured after 30 mins by double reciprocal plot analysis in presence of ATP
How it was run: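 ATP competition on E. coli HldE-K at 2 μM D-manno-heptose 7-phosphate with varied ATP. Initial velocities read by luciferase luminescence and analysed as a double reciprocal plot of 1/v versus 1/[ATP].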

Escherichia coli [15] = experiment: Inhibition of Escherichia coli O18:K1 C7 hldE-K expressed in Escherichia coli BL21 using D-manno-heptose 7-phosphate as substrate incubated for 30 mins prior to substrate addition measured after 30 mins by luminescence assay; how it was run: as §4
Escherichia coli [16] = experiment: Inhibition of Escherichia coli O18:K1 C7 hldE-K expressed in Escherichia coli BL21 using beta-heptose 7-phosphate as substrate incubated for 30 mins prior to substrate addition measured after 30 mins by luminescence assay in presence of Triton-X 100
How it was run: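 E. coli HldE kinase luminescence assay with Triton-X100 at 100 μM to 1 mM added to test for promiscuous, aggregation-type inhibition. Otherwise 3 nM enzyme, 30 min inhibitor preincubation, and 30 min reaction with heptose 7-phosphate and ATP at room temperature.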

`CO[C@@H]1[C@@H](OC(N)=O)[C@@H](O)[C@H](Oc2ccc3c(O)c(NC(=O)c4ccc(O)c(CC=C(C)C)c4)c(=O)oc3c2C)OC1(C)C` [NOVOBIOCIN] showed an MIC (Escherichia coli [1]) of 0.5 µg/mL (≈ 0.816 µM) and an MIC (Escherichia coli [2]) of 32 µg/mL (≈ 52.2 µM).
With `O=C(COc1ccc2sc(CNc3nncc(-c4c(Cl)cccc4Cl)n3)nc2c1)NCCO` the IC50 [3] was > 300 µM, the IC50 [4] was 1900 nM and the IC50 [5] was 76 nM. The IC50 (Klebsiella pneumoniae) was 150 nM, the MIC (Escherichia coli [6]) was > 32 µg/mL and the inhibition (Escherichia coli [7]) was “Active”. For the same compound, the inhibition (Escherichia coli [8]) was “Active”, the Activity (HepG2) was > 32 µg/mL and the MIC (Escherichia coli [9]) was 16 µg/mL. The MIC (Escherichia coli [10]) was > 32 µg/mL, the MIC (Escherichia coli [11]) was 2 µg/mL and the MIC (Escherichia coli [12]) was > 32 µg/mL. For the same compound, the IC50 [13] was 49 nM.
With `CC[C@H]1OC(=O)[C@H](C)[C@@H](O[C@H]2C[C@@](C)(OC)[C@@H](O)[C@H](C)O2)[C@H](C)[C@@H](O[C@@H]2O[C@H](C)C[C@H](N(C)C)[C@H]2O)[C@](C)(O)C[C@@H](C)C(=O)[C@H](C)[C@@H](O)[C@]1(C)O` [ERYTHROMYCIN] the MIC (Escherichia coli [1]) was 0.5 µg/mL (≈ 0.681 µM) and the MIC (Escherichia coli [2]) was 32 µg/mL (≈ 43.6 µM).
`CC[C@H]1OC(=O)[C@H](C)C(=O)[C@H](C)[C@@H](O[C@@H]2O[C@H](C)C[C@H](N(C)C)[C@H]2O)[C@](C)(OC)C[C@@H](C)C(=O)[C@H](C)[C@H]2N(CCCCn3cnc(-c4cccnc4)c3)C(=O)O[C@]12C` [TELITHROMYCIN] gave an MIC (Escherichia coli [1]) of 0.25 µg/mL (≈ 0.308 µM) and an MIC (Escherichia coli [2]) of 8 µg/mL (≈ 9.85 µM).
In the case of `COc1cccc(OC)c1-c1cnnc(NCc2nc3ccccc3s2)n1`, the Ki [14] is reported as 2500 nM, the inhibition (Escherichia coli [15]) is reported as “Active” and the inhibition (Escherichia coli [16]) is reported as “Active”. It also gave an IC50 [13] of 2000 nM.
